Laboratory results reported in ChEMBL document CHEMBL4334468, “Exploring Mitochondria-Mediated Intrinsic Apoptosis by New Phytochemical Entities: An Explicit Observation of Cytochrome c Dynamics on Lung and Melanoma Cancer Cells” (J Med Chem, 2019).
The source made the active and inactive calls. The rule behind the calls is not given here.

What was measured:
Type in all cases: functional, cell-based
A549 [1] = test: Cytotoxicity in human A549 cells assessed as reduction in cell viability incubated for 24 hrs by MTT assay; settings: Homo sapiens, A549, 24 h; read-out: IC50
Outline: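 MTT viability assay on A375 melanoma, A549 lung adenocarcinoma and WI-38 normal lung fibroblast cells after 24 and 48 h treatment. IC50 values are in µM, expressed as mean ± SD.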

A-375 [2] = test: Induction of GSH depletion in human A375 cells by fluorimetry
A-375 [3] = test: Induction of morphological changes in human A375 cells assessed as change in shape of cells from spindle to spherical at 1 uM by atomic force microscopy
A-375 [4] = test: Induction of morphological changes in human A375 cells assessed as induction of membrane breakage, blebbing and leakage of intracellular components at 1 uM by atomic force microscopy
A549 [5] = test: Induction of apoptosis in human A549 cells at 1 uM by acridine orange-ethidium bromide assay
Outline: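 Cells were treated at 1 µM and then stained with acridine orange-ethidium bromide. Apoptosis was scored by fluorescence microscopy as a colour shift from green to yellow/red.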

A549 [6] = test: Induction of apoptosis related protein expression in human A549 cells assessed as increase in CD40 expression at 20 uM incubated for 12 hrs by apoptosis antibody array

## COc1cc(C2Oc3cc(-c4cc(=O)c5c(O)cc(O)cc5o4)ccc3OC2/C=C2\C(=O)ON=C2c2ccc(Cl)cc2)ccc1O (stereo unspecified)
A549 [1]
  IC50: 2000 nM
A-375 [2]
  Activity: Active
A-375 [3]
  Activity: Active
A-375 [4]
  Activity: Active
A549 [5]
  Activity: Active
A549 [6]
  Activity: Active
